Source: PubChem BioAssay AID540324 (Johns Hopkins Ion Channel Center, 2011)
Active and inactive are the calls of the source.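 Rule for the calls: active = maximum inhibition above 30% at any tested concentration, with a dose response curve fitted; inactive = no inhibition at any dose or no dose response curve.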

Assay: thallium flux inhibition in parental HEK293 cells, SAR follow-up, counter-screen for KCNK9 inhibitor project, cell-based, FluxOR thallium flux, concentration-response, set 2 (AID 540324)
Conditions: FluxOR fluorescence ratio; series mostly up to 30 µM
Outline: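 test system = parental HEK293 cells lacking KCNK9 expression | doses = Ten-concentration dilution series per compound | incubation = dye loading 90 min at room temperature in dark, compound exposure 20 min | measured by = fluorescence of thallium-sensitive FluxOR dye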

| SMILES | outcome |
| --- | --- |
| CCOc1ccccc1NC(=O)c1cccc(NC(=O)C2CCCO2)c1 (stereo not drawn) | inactive |
| O=C(Nc1cccc(NC(=O)c2cccc(C(F)(F)F)c2)c1)c1ccccc1 | inactive |
| S=c1[nH]nc(-c2ccco2)n1CC1CCCCC1 | inactive |
| CC(C1CC2CCC1C2)n1c(-c2ccoc2)n[nH]c1=S (stereo not drawn) | inactive |
| CCOc1ccccc1NC(=O)c1cccc(NC(=O)c2cccc(Cl)c2)c1 | inactive |
| Cc1cccc(C(=O)Nc2ccccc2NC(=O)c2ccccc2)c1 | inactive |
| Cc1cccc(C(=O)Nc2cccc(NC(=O)c3ccccc3Cl)c2)c1 | inactive |
| Cc1cccc(S(=O)(=O)Nc2cccc(NC(=O)c3ccccc3)c2)c1 | inactive |
| CCOc1ccccc1NC(=O)c1cccc(NC(=O)c2cccc(C)c2)c1 | inactive |
| Cc1cccc(C(=O)Nc2cccc(NC(=O)c3cccc(C(F)(F)F)c3)c2)c1 | inactive |
| Cc1cccc(C(=O)Nc2cccc(NC(=O)c3ccccc3OCC(C)C)c2)c1 | inactive |
| COc1ccccc1NC(=O)c1cccc(NC(=O)C2CCCC2)c1 | inactive |
| O=C(Nc1cccc(NC(=O)c2ccoc2)c1)c1ccccc1 | inactive |
| CCOc1ccccc1NC(=O)c1cccc(NC(=O)c2ccccc2C(F)(F)F)c1 | inactive |
| O=C(Nc1cccc(NC(=O)c2ccsc2)c1)c1ccccc1 | inactive |
| Cc1ccc(C(=O)Nc2cccc(NC(=O)c3ccccc3)c2)cc1 | inactive |
| O=C(Nc1cccc(NC(=O)c2ccc(F)cc2)c1)c1ccccc1 | inactive |
| Cc1cccc(C(=O)Nc2cccc(NC(=O)c3ccc(C(F)(F)F)cc3)c2)c1 | inactive |
